{"source": "PubChem BioAssay AID463104", "about": "(Sanford-Burnham Center for Chemical Genomics, 2010)", "note": "Out of some 330,000 compounds screened, about 1,100 (0.33%) were called active. The list comes from a sample in which actives are over-represented; it also holds similar structures and randomly drawn compounds. A number with no mark means an inactive call.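 The calls were made as follows: active = versus positive control, 20 µM dose yields 30% or more activation; inactive = the rest.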"}
{"assay": "IRE1-XBP1 pathway stimulators – cell-based, CHO-XBP1 luciferase reporter, luminescence, uHTS, primary screen (AID 463104);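 also: 100% = tunicamycin at 10 µg/mL and 0% = DMSO only wells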", "details": "IRE1-XBP1 UPR activation, at 20 µM, stronger effect = higher value, percent of tunicamycin response, DMSO as zero", "in_short": "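Material – CHO cell line with stable XBP1 luciferase reporter · Buffer or medium – F12 plus 10% FBS · Compound – single point, 20 µM final compound, 1% DMSO · Schedule – 16-18 h cell attachment at 37 °C, then 6 h compound exposure · Signal – Steady-Glo luminescence read · Benchmarks – high control tunicamycin 10 µg/mL final, low control DMSO vehicle only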"}
{"smiles": "Cc1ccc2nnn(Cc3cccc(C(C)(C)C)c3O)c2c1", "activation": "-2.21%"}
{"smiles": "COc1ccc(C(=O)COC(=O)COc2ccc(C)c(C)c2)cc1", "activation": "0.09%"}
{"smiles": "CCn1c2ccccc2c2cc(NC(=S)N3CCOCC3)ccc21", "activation": "-1.32%"}
{"smiles": "C=CCNC(=O)c1ccccc1NC(=O)c1ccc(Cl)c(S(=O)(=O)Nc2cccc(C)c2C)c1", "activation": "0.62%"}
{"smiles": "CCCc1nc2ccccc2c(=O)n1NC(=O)c1c(O)c2ccccc2[nH]c1=O", "activation": "-2.34%"}
{"smiles": "C=CCO/N=C(\\C)c1c(O)c(C)c(-c2ccccc2)n(-c2ccccc2)c1=O", "activation": "-1.96%"}
{"smiles": "Cc1ccc(-n2ncc3c2CC(C)(C)CC3NC(=O)CCc2cnn(C)c2)cc1", "note": "(stereo not given)", "activation": "-4.76%"}
{"smiles": "Cc1ccc(CS(=O)(=O)CCC(=O)NCc2ccc(F)cc2)cc1", "activation": "-1.62%"}
{"smiles": "Cc1nonc1NC(=O)CSc1nc2ccccc2cc1C#N", "activation": "-3.02%"}
{"smiles": "Cc1ccc(NC(=O)c2ccc(Oc3ncccn3)cc2)cc1", "activation": "0.13%"}
{"smiles": "Cc1ccc(Nc2nc(N)nc(CSc3nnc(C)s3)n2)cc1", "activation": "3.11%"}
{"smiles": "CC(=NCc1ccc2c(c1)OCO2)C1=C(O)c2ccccc2C1=O", "activation": "1.05%"}
{"smiles": "N#Cc1cc([N+](=O)[O-])ccc1Oc1cccc(/C=N/NC(=O)c2ccc(Cl)cc2)c1", "activation": "-0.61%"}
{"smiles": "O=C1CSC2=NCN(c3ccccc3)CN12", "activation": "1.38%"}
{"smiles": "c1ccc(-c2ccnc3nc(-n4cccc4)nn23)cc1", "activation": "0.42%"}
{"smiles": "Cc1ccc(CC2S/C(=C(/C#N)C(=O)N3CCOCC3)N(c3ccccc3)C2=O)cc1", "note": "(stereo not given)", "activation": "-1.89%"}
{"smiles": "CCN(CC(=O)NCC(=O)Nc1cccc(C)c1C)Cc1ccccc1", "activation": "-5.66%"}
{"smiles": "O=C(CCCCCn1c(=S)[nH]c2cc3c(cc2c1=O)OCO3)N1CCN(c2ccc(F)cc2)CC1", "activation": "38.5% (active)"}
{"smiles": "O=C(COC(=O)Cc1ccc(Br)cc1)Nc1c(F)c(F)c(F)c(F)c1F", "activation": "0.94%"}
{"smiles": "COc1ccc(CNC(=O)/C(C#N)=C/c2cccc(OC)c2OC)cc1", "activation": "36.8% (active)"}
{"smiles": "CCOC(=O)/C=c1\\s/c(=C\\c2ccc(C#N)cc2)c(=O)n1CC(=O)Nc1cccc(C)c1C", "activation": "217% (active)"}
{"smiles": "COc1ccc(C)cc1N(C)C(=O)c1coc(=O)c2ccccc12", "activation": "2.41%"}
{"smiles": "COCCNC(=S)c1ccc(OC)cc1", "activation": "-1.99%"}
{"smiles": "COc1ccccc1N(CC(=O)N/N=C(\\C)c1ccccc1O)S(=O)(=O)c1ccc(C)cc1", "activation": "-4.87%"}
{"smiles": "O=C(NC(=S)Nc1ccc2oc(=O)ccc2c1)c1ccc(-c2cccc(Cl)c2Cl)o1", "activation": "76.8% (active)"}
{"smiles": "Cc1ccc(S/C(=N\\S(=O)(=O)c2ccc(Cl)cc2)c2ccccc2)cc1", "activation": "43.5% (active)"}
{"smiles": "CSc1nc(-c2ccccc2)nc(C(Cl)Cl)n1", "activation": "31.3% (active)"}
{"smiles": "CCC1CCC/C1=N\\NC(=O)c1ccc(Cl)cc1", "note": "(stereo not given)", "activation": "2.16%"}
{"smiles": "CCN1C(=O)N[C@@H](c2ccccc2)[C@H](C(C)=O)[C@H]1C", "activation": "34.5% (active)"}
{"smiles": "CN(C)C(=O)CCc1ccc2c3c([nH]c2c1)[C@]1(C)[C@@H](C(=O)N2CCCCC2)C[C@H](CC(=O)NCCC2=CCCCC2)C(=O)N1CC3", "activation": "-0.99%"}
{"smiles": "CSc1nc2c(c(=O)[nH]1)C(c1cccc(Cl)c1Cl)CC(=O)N2", "note": "(stereo not given)", "activation": "-1.96%"}
{"smiles": "O=C(COc1ncnc2ccccc12)NC(=O)NCc1ccccc1", "activation": "-0.7%"}
{"smiles": "O=C(NCc1ccccc1Cl)NC(=O)c1csc([N+](=O)[O-])c1", "activation": "-1.89%"}
{"smiles": "Cc1ccc(N2C(=O)CC(N3CCSCC3)C2=O)c(C)c1", "note": "(stereo not given)", "activation": "2.27%"}
{"smiles": "CC(C)(C)OC(=O)C[C@H]1C/C=C\\C[C@@H](CC(=O)N[C@H](CO)Cc2ccccc2)C(=O)NC[C@@H](c2ccccc2)OC1=O", "activation": "5.5%"}
{"smiles": "OCCNc1nc(Nc2ccc(Cl)c(Cl)c2)nc2ccccc12", "activation": "46.6% (active)"}
{"smiles": "COc1cccc(Cn2cc(/C=N/NC(=O)c3cc(O)cc(O)c3)c3ccccc32)c1", "activation": "-0.87%"}
{"smiles": "Cc1[nH]c(=O)c(C(=O)/C=C/c2ccccc2)c2c1CCCC2", "activation": "-0.32%"}
{"smiles": "COc1ccc(C2CC(=O)Nc3sc(=N)c4c(N)c(C#N)c(N)nc4c32)cc1OC", "note": "(stereo not given)", "activation": "2.45%"}
{"smiles": "Cc1cc(NC(=O)CSc2nc3cc(Cl)ccc3c(=O)n2Cc2ccco2)no1", "activation": "95.4% (active)"}
{"smiles": "CCCCCCCCCCOC(=O)Cn1c(COc2cccc(OC)c2)[n+](C)c2ccccc21", "activation": "20.9%"}
{"smiles": "CNc1nc(Nc2ccc(C)c(Cl)c2)nc(N)c1[N+](=O)[O-]", "activation": "10.8%"}
{"smiles": "Nc1nc(NCC2CCCO2)nc(Nc2ccccc2F)c1[N+](=O)[O-]", "note": "(stereo not given)", "activation": "1.61%"}
{"smiles": "O=C(N/C(=C/c1ccc(Cl)cc1)C(=O)N1CCCCC1)c1ccco1", "activation": "-3.57%"}
{"smiles": "CCC1CCCCN1S(=O)(=O)Cc1ccccc1Cl", "note": "(stereo not given)", "activation": "-1.25%"}
{"smiles": "COc1cc(N=Cc2c(O)c3ccccc3oc2=O)c(OC)cc1Cl", "activation": "-0.88%"}
{"smiles": "CC1(C)C=C2[C@H]3CC[C@@H]4[C@@]5(C)CCC(=O)C(C)(C)[C@@H]5CC[C@@]4(C)[C@]3(C)CC[C@@]2(C(=O)O)CC1", "activation": "2.72%"}
{"smiles": "Oc1ccc(Br)cc1/C=N/Nc1ccccn1", "activation": "88.3% (active)"}
{"smiles": "CCOC(=O)/C=C/CN(C(=O)OC(C)(C)C)S(=O)(=O)N1CC=CC1", "activation": "-0.55%"}
{"smiles": "CC12CN(NC(=O)c3ccc(Cl)cc3)C3(C#N)CC1CCC23C", "note": "(stereo not given)", "activation": "-2.37%"}
{"smiles": "COc1cc(C(=O)NCC(c2ccco2)N2CCCC2)ccc1OCc1ccccc1", "note": "(stereo not given)", "activation": "-1.2%"}
{"smiles": "O=C(NCC(=O)N1CCN(c2ncc(C(F)(F)F)cc2Cl)CC1)c1ccc(Br)o1", "activation": "-1.88%"}
{"smiles": "CC(=O)OCCN(CCCn1c(-c2ccncc2)nc2ccccc21)c1nc(-c2ccc(C)cc2)cs1", "activation": "-1.12%"}
{"smiles": "CSc1ncc(Sc2ccccc2)c(C(=O)O)n1", "activation": "-3.45%"}
{"smiles": "COc1ncnc2c1N=C1CC(C)(C)CC(N)=C1S2", "activation": "-0.91%"}
{"smiles": "CCCOc1cccc(C(=O)Nc2nnn(CCC)n2)c1", "activation": "0.81%"}
{"smiles": "COc1ccc(C(C)(C)C)cc1NC(=O)CCN1C(=O)C2CCCCC2C1=O", "note": "(stereo not given)", "activation": "0.21%"}
{"smiles": "CCOc1ccc2nc(Cl)c(C3CC(c4ccccc4)=NN3C(=O)c3cccs3)cc2c1", "note": "(stereo not given)", "activation": "51.3% (active)"}
{"smiles": "C=CC[C@@H](CC(=O)N[C@H](CO)Cc1ccccc1)C(=O)N[C@H](C)COC(=O)[C@@H](CC=C)Cc1ccc(F)cc1", "activation": "-2.99%"}
{"smiles": "Cc1ccc(SC(=O)COc2ccc(C)c(C)c2)cc1", "activation": "65.8% (active)"}
{"smiles": "Cc1ccc(N2C(=O)CC(Nc3cccc4ccccc34)C2=O)cc1", "note": "(stereo not given)", "activation": "-0.83%"}
{"smiles": "Cc1cc(C)c(C#N)c(SCC(=O)Nc2ccccc2)n1", "activation": "-0.84%"}
{"smiles": "CC(Cc1cccs1)N(Cc1ccc(Cl)cc1)C(=O)c1ccncc1", "note": "(stereo not given)", "activation": "-2.77%"}
{"smiles": "Cc1ccc(SCC(=O)NC(=O)NCc2ccco2)c(C)c1", "activation": "1.4%"}
{"smiles": "O=C(CNC(=O)c1cccnc1)N/N=C/c1cc(Br)c(O)c(Br)c1", "activation": "-5.3%"}
{"smiles": "CCCCCC(=O)Nc1ccc(C(=O)N/N=C/c2ccc([N+](=O)[O-])cc2)cc1", "activation": "82.5% (active)"}
{"smiles": "O=C(NCCCN1CCCCC1)c1ccc2c(c1)NC(=O)C(N1CCOCC1)S2", "note": "(stereo not given)", "activation": "-1.68%"}
{"smiles": "COc1cccc(NC(=O)C(Sc2nnnn2C)c2ccccc2)c1", "note": "(stereo not given)", "activation": "-3.49%"}
{"smiles": "CC(C)(C)c1cc(P(=O)(c2ccccc2)c2ccccc2)ccc1O", "activation": "-1.41%"}
{"smiles": "CC(=O)Nc1ccc(Nc2nc3c(S(=O)(=O)c4ccc(C)c(C)c4)nnn3c3ccccc23)cc1", "activation": "3.91%"}
